Experiments:
[1] = (§1) Cytotoxicity against human rhabdomyosarcoma (RD) cells; format: functional; conditions: Homo sapiens, RD
Enterovirus A71 = assay: Inhibition concentration against EV-71; format: functional, organism-based
[2] = Cytotoxicity against human normal skin fibroblast (W138) cells; format: cell-based
Method in brief: (§2)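 Test compound at various concentrations added to D551 (human normal skin fibroblast), WI38 (human normal lung fibroblast) or RD cells; incubated 96 h at 37 °C; cells harvested and viable cells counted by trypan blue staining. Triplicate, at least twice.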

[3] = Cytotoxicity against human normal skin fibroblast (D551) cells; format: cell-based; method in brief: as §2
[4] = as §1; format: functional; method in brief: as §2
[5] = Selectivity index (W138/EV71) of the compound; format: functional
[6] = Selectivity index (RD/EV71) of the compound; format: functional
[7] = Selectivity index (D551/EV71) of the compound; format: functional
[8] = W138 normal skin fibroblast cells
[9] = D551 normal skin fibroblast cells

| Structure (SMILES) | IC50 (Enterovirus A71; Enterovirus A) | CC50 [1] | also measured |
| --- | --- | --- | --- |
| Cc1ccc(OCCCCCCN2CCN(c3cccnc3)C2=O)cc1 | > 25 µM | > 25 µM | – |
| O=C1N(CCCCCCOc2ccc(Br)cc2)CCN1c1ccccc1 | 10.6 µM | > 25 µM | – |
| CSc1ccc(OCCCCCCN2CCN(c3ccnc(Cl)c3)C2=O)cc1 | > 25 µM | > 25 µM | – |
| O=C1N(CCCCCCOc2ccc(Cl)cc2)CCN1c1ccncn1 | > 25 µM | > 25 µM | – |
| O=C1N(CCCCCOc2ccc(-c3ccc([N+](=O)[O-])cc3)cc2)CCN1c1ccncc1 [listing 1 of 2 here] | – | – | CC50 [2]: 70 µM; IC50 (Enterovirus A71): 0.33 µM; CC50 [3]: 66 µM |
| O=C1N(CCCCCCOc2cccc(Br)c2)CCN1c1ccncc1 | > 25 µM | > 25 µM | – |
| O=C1N(CCCCCCCOc2ccc(Br)cc2)CCN1c1ccncn1 | > 25 µM | > 25 µM | – |
| CN(C)c1cccc(OCCCCCCN2CCN(c3ccncc3)C2=O)c1 | > 25 µM | > 25 µM | – |
| O=C1N(CCCCCCOc2c(Cl)cccc2Cl)CCN1c1ccncc1 | > 25 µM | > 25 µM | – |
| N#Cc1ccc(OCCCCCCN2CCN(c3ccncc3)C2=O)cc1 | > 0.39 µM | 0.39 µM | – |
| O=C1N(CCCCCCOc2cccc3cccnc23)CCN1c1ccncc1 | > 25 µM | > 25 µM | – |
| O=C1N(CCCCCOc2ccc(C(F)(F)F)cc2)CCN1c1ccncn1 | > 25 µM | > 25 µM | – |
| O=C1N(CCCCCCOc2ccc(C(F)(F)F)cc2)CCN1c1ccnc(Cl)c1 | > 25 µM | > 25 µM | – |
| O=C1N(CCCCCCOc2ccc(Br)cc2)CCN1c1ccncn1 | > 25 µM | > 25 µM | – |
| O=C1N(CCCCCOc2ccc(Br)cc2)CCN1c1ccccc1 | 10.7 µM | > 25 µM | – |
| O=C1N(CCCCCCOc2cccc3ccccc23)CCN1c1ccncc1 | > 6.25 µM | 6.25 µM | – |
| O=C1N(CCCCCOc2ccc(Br)cc2)CCN1c1ccnc(Cl)c1 | > 25 µM | > 25 µM | – |

The remaining compounds from weak to strong by IC50 (Enterovirus A71; Enterovirus A), led by results:

| IC50 (Enterovirus A71; Enterovirus A) | Structure (SMILES) | CC50 [1] | also measured |
| --- | --- | --- | --- |
| 9.33 µM | O=C1N(CCCCCCOc2ccc(F)cc2)CCN1c1cccnc1 | > 25 µM | – |
| 5.43 µM | COc1ccc(OCCCCCCN2CCN(c3ccncc3)C2=O)cc1 | – | CC50 [4]: > 25 µM |
| 2.66 µM | N#Cc1ccc(-c2ccc(OCCCCCN3CCN(c4ccncc4)C3=O)cc2)cc1 | > 25 µM | – |
| 0.66 µM | O=C1N(CCCCCCCOc2ccc(Cl)cc2)CCN1c1ccncc1 | > 25 µM | – |
| 0.61 µM | O=C1N(CCCCCCCOc2ccc(C(F)(F)F)cc2)CCN1c1ccncc1 | 6.25 µM | – |
| 0.59 µM | O=C1N(CCCCCOc2ccc(-c3ccc([N+](=O)[O-])cc3)cc2)CCN1c1ccncc1 [listing 2 of 2 here] | > 25 µM | CC50 [2, 8]: > 100 µM; CC50 [3, 9]: > 100 µM |
| 0.5 µM | O=C1N(CCCCCOc2ccc(Br)cc2)CCN1c1ccncc1 | – | Selectivity index [5]: 130; CC50 [2, 8]: 65 µM; Selectivity index [6]: > 50; Selectivity index [7]: 100; CC50 [3, 9]: 50 µM; CC50 [4]: > 25 µM |
| 0.34 µM | COc1ccc(-c2ccc(OCCCCCN3CCN(c4ccncc4)C3=O)cc2)cc1 | > 25 µM | Selectivity index [5]: > 294; CC50 [2, 8]: > 100 µM; Selectivity index [6]: > 74; Selectivity index [7]: > 294; CC50 [3, 9]: > 100 µM |
| 0.14 µM | O=C1N(CCCCCOc2ccc(-c3ccc(Br)cc3)cc2)CCN1c1ccncc1 | > 25 µM | Selectivity index [5]: > 714; CC50 [2, 8]: > 100 µM; Selectivity index [6]: > 179; Selectivity index [7]: > 714; CC50 [3, 9]: > 100 µM |

Reference: ChEMBL document CHEMBL1135916, “Design, synthesis, and structure-activity relationship of pyridyl imidazolidinones: a novel class of potent and selective human enterovirus 71 inhibitors” (J Med Chem, 2002)
